Assay results from ChEMBL document CHEMBL1155364, “Inhibitors of HIV-1 attachment. Part 4: A study of the effect of piperazine substitution patterns on antiviral potency in the context of indole-based derivatives” (Bioorg Med Chem Lett, 2009).

What was measured:
[1] = Metabolic stability in human liver microsomes after 10 mins; assay type: ADME, Microsome; settings: read-out: Stability
[2] = Metabolic stability in rat liver microsomes after 10 mins; assay type: ADME, Microsome; settings: read-out: Stability
[3] = (§1) Permeability across monolayer of human Caco-2 cell; assay type: ADME, cell-based; settings: read-out: permeability
[4] = tested on: Human immunodeficiency virus 1; experiment: Antiviral activity against HIV1 infected HeLa67 after 3 days by luciferase reporter assay; assay type: functional, organism-based; settings: Human immunodeficiency virus 1, HeLa67, 72 h
[5] = Cytotoxicity against human HeLa67 cell after 3 days by XTT assay; assay type: cell-based; settings: HeLa67 cells
Method in brief: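 HeLa67 cells exposed to test compounds in parallel with the antiviral assay; XTT read-out 3 days after compound addition, giving CC50.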

Caco-2 = experiment: as §1; assay type: ADME, cell-based

Structure (SMILES)	remaining at 10 min [1]	remaining at 10 min [2]	Papp [3]	EC50 [4]	permeability (Caco-2)	CC50 at 72 h [5]
CC(C)CC1CN(C(=O)c2ccccc2)CCN1C(=O)C(=O)c1c[nH]c2cccc(F)c12 (stereo not drawn)	38%	7%	17.1 ×10⁻⁶ cm/s			
O=C(NCCCNC(=O)c1ccccc1)C(=O)c1c[nH]c2cccc(F)c12				> 50 µM		> 300 µM
CCCCCC1CN(C(=O)C(=O)c2c[nH]c3cccc(F)c23)CCN1C(=O)c1ccccc1 (stereo not drawn)	45%	3%	6.9 ×10⁻⁶ cm/s			
O=C(NC1CCCC(NC(=O)c2ccccc2)C1)C(=O)c1c[nH]c2cccc(F)c12 (stereo not drawn)				> 50 µM		> 300 µM
COc1cccc2[nH]cc(C(=O)C(=O)N3CCN(C(=O)c4ccccc4)C[C@H]3C)c12	84%	56%	4.6 ×10⁻⁶ cm/s			
O=C(C(=O)N1CCN(C(=O)c2ccccc2)CC1)c1c[nH]c2cccc(F)c12	98%	51%	4.7 ×10⁻⁶ cm/s			
CN(CCN(C)C(=O)c1ccccc1)C(=O)C(=O)c1c[nH]c2cccc(F)c12				> 50 µM		> 300 µM
O=C(NCCNC(=O)c1ccccc1)C(=O)c1c[nH]c2cccc(F)c12				> 50 µM		> 300 µM
CN(CCCN(C)C(=O)c1ccccc1)C(=O)C(=O)c1c[nH]c2cccc(F)c12				> 50 µM		> 300 µM
COc1cccc2[nH]cc(C(=O)C(=O)N3CCN(C(=O)c4ccccc4)CC3)c12	100%	88%	4.3 ×10⁻⁶ cm/s			
COc1cccc2[nH]cc(C(=O)C(=O)N3CCN(C(=O)c4ccccc4)C[C@@H]3C)c12	98%	75%			Not Active	
O=C(N[C@H]1CCCC[C@H]1NC(=O)c1ccccc1)C(=O)c1c[nH]c2cccc(F)c12 (relative stereo)				30.5 µM		65 µM
CCCCCC1CN(C(=O)c2ccccc2)CCN1C(=O)C(=O)c1c[nH]c2cccc(F)c12 (stereo not drawn)	29%	0%	15.4 ×10⁻⁶ cm/s			
CC(C)CC1CN(C(=O)C(=O)c2c[nH]c3cccc(F)c23)CCN1C(=O)c1ccccc1 (stereo not drawn)	35%	13%	19 ×10⁻⁶ cm/s			
CC(C)(C)C1CN(C(=O)c2ccccc2)CCN1C(=O)C(=O)c1c[nH]c2cccc(F)c12 (stereo not drawn)	68%	49%	17 ×10⁻⁶ cm/s			
O=C(N[C@H]1CCCC[C@@H]1NC(=O)c1ccccc1)C(=O)c1c[nH]c2cccc(F)c12 (relative stereo)				> 50 µM		> 300 µM
O=C(C(=O)N1CCCN(C(=O)c2ccccc2)CC1)c1c[nH]c2cccc(F)c12				> 50 µM		> 300 µM
COc1cccc2[nH]cc(C(=O)C(=O)N3CCN(C(=O)c4ccccc4)CC3C)c12 (stereo not drawn)	84%	72%			Not Active	
CC(C)(C)C1CN(C(=O)C(=O)c2c[nH]c3cccc(F)c23)CCN1C(=O)c1ccccc1 (stereo not drawn)	58%	44%	19 ×10⁻⁶ cm/s			

Further lines, with some results ahead:

remaining at 10 min [1]	remaining at 10 min [2]	Papp [3]	EC50 [4]	permeability (Caco-2)	Structure (SMILES)	CC50 at 72 h [5]
59%	31%	16.5 ×10⁻⁶ cm/s			CC(C)C1CN(C(=O)c2ccccc2)CCN1C(=O)C(=O)c1c[nH]c2cccc(F)c12 (stereo not drawn)	
76%	59%	9.6 ×10⁻⁶ cm/s			C[C@@H]1CN(C(=O)c2ccccc2)[C@H](C)CN1C(=O)C(=O)c1c[nH]c2cccc(F)c12 (relative stereo)	
82%	12%	7.2 ×10⁻⁶ cm/s			CC1CN(C(=O)c2ccccc2)CCN1C(=O)C(=O)c1c[nH]c2cccc(F)c12 (stereo not drawn)	
100%	32%	3.6 ×10⁻⁶ cm/s			CC1CN(C(=O)C(=O)c2c[nH]c3cccc(F)c23)CCN1C(=O)c1ccccc1 (stereo not drawn)	
63%	25%	17.1 ×10⁻⁶ cm/s			CCC1CN(C(=O)C(=O)c2c[nH]c3cccc(F)c23)CCN1C(=O)c1ccccc1 (stereo not drawn)	
85%	32%	8.8 ×10⁻⁶ cm/s			C[C@H]1CN(C(=O)c2ccccc2)CCN1C(=O)C(=O)c1c[nH]c2cccc(F)c12	
69%	16%	7.3 ×10⁻⁶ cm/s			C[C@@H]1CN(C(=O)C(=O)c2c[nH]c3cccc(F)c23)C[C@H](C)N1C(=O)c1ccccc1	
43%	0%	5 ×10⁻⁶ cm/s			C[C@@H]1CN(C(=O)c2ccccc2)[C@@H](C)CN1C(=O)C(=O)c1c[nH]c2cccc(F)c12	
55%	8%	15 ×10⁻⁶ cm/s			CCC1CN(C(=O)c2ccccc2)CCN1C(=O)C(=O)c1c[nH]c2cccc(F)c12 (stereo not drawn)	
74%	2%	5.4 ×10⁻⁶ cm/s			C[C@@H]1CN(C(=O)c2ccccc2)CCN1C(=O)C(=O)c1c[nH]c2cccc(F)c12	
50%	25%	15.4 ×10⁻⁶ cm/s			CCCC1CN(C(=O)C(=O)c2c[nH]c3cccc(F)c23)CCN1C(=O)c1ccccc1 (stereo not drawn)	
55%	2%	< 1.5 ×10⁻⁶ cm/s			C[C@@H]1CN(C(=O)c2ccccc2)C[C@H](C)N1C(=O)C(=O)c1c[nH]c2cccc(F)c12	
63%	39%	16.1 ×10⁻⁶ cm/s			CC(C)C1CN(C(=O)C(=O)c2c[nH]c3cccc(F)c23)CCN1C(=O)c1ccccc1 (stereo not drawn)	
52%	11%	17.2 ×10⁻⁶ cm/s			CCCC1CN(C(=O)c2ccccc2)CCN1C(=O)C(=O)c1c[nH]c2cccc(F)c12 (stereo not drawn)	
			> 50 µM		O=C(C(=O)N1CC2CC1CN2C(=O)c1ccccc1)c1c[nH]c2cccc(F)c12 (stereo not drawn)	> 300 µM
